Screening data (PubChem)
procasp7 counter: procaspase-7 activators, primary screen, counter-screen for procaspase-3 activator project, biochemical, absorbance, HTS, human | Caspase-7 (Homo sapiens), P55210 | recombinant procaspase-7, Ac-DEVD-pNA absorbance 405 nm; D23A/D198A/D206A triple mutant, cannot self-cleave; scale: DMSO 0, 5 µM enzyme 100 | activation, % at 8.5 µM | hit rate 0.093% among 330,000;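 active means percent activation above the screen-wide mean plus 3 SD, cut at about 25% in these data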
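Material: Procaspase-7 triple mutant (PC-7 D3A) | Quantity: 2 µM procaspase-7 mutant as dispensed | Reagent: DEVD-pNA substrate | Times: 1 h preincubation, 2 h reaction | Technique: 405 nm absorbance of p-nitroaniline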
proCasp3 act: activators of human procaspase-3 D3A mutant, primary screen, biochemical, absorbance, PC-3 D3A mutant, single concentration. Caspase-3 (Homo sapiens), P42574. recombinant procaspase-3 D3A, Ac-DEVD-pNA absorbance 405 nm. activation, % at 8.5 µM. hit rate 0.11% among 330,000. AID 463141, 2010;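 active means activation above the mean of all tested compounds plus 3 SD, cut at about 21% in these data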;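 further: 0% = DMSO alone and 100% = DMSO wells spiked with extra 5 µM PC-3 D3A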
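Technique: 405 nm absorbance of p-nitroaniline, reads at 0 and 120 min; Test system: Procaspase-3 D3A mutant; Incubation: 1 h enzyme-compound preincubation, then 2 h substrate reaction, 25 °C; Repeats: singlicate, each compound tested once; Benchmarks: low control DMSO wells, high control DMSO plus 5 µM PC-3 D3A.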
AHR activator: AHR activators, primary screen, cell-based, luminescence, luciferase reporter, human; Aryl hydrocarbon receptor (Homo sapiens), P35869; AHR-responsive luciferase reporter cells; AID 2796, 2010; activation, % at 5 µM; hit rate 2.5% among 320,000; in the data active means activation above about 47%;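 further: 0% = vehicle wells and 100% = reference agonist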
PolyA inhibitor: polyadenylation inhibitors in yeast reporter cells, primary screen, luminescence, S. cerevisiae. S. cerevisiae SKY197-pL101 polyadenylation reporter, beta-gal luminescence; efflux-impaired pdr1/pdr3 knockout yeast; score 100 = 6 SD above DMSO. activity score, % at 12 µM. hit rate 0.02% among 300,000. AID 1875, 2009;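 active means lowest replicate activity score at least 50, where 100 means six control SD above control mean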;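 further: yeast exposed to compound for 9 h at 30 °C; higher score means more reporter readthrough which indicates perturbed polyadenylation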
AHR act cf: AHR activators, confirmation, cell-based, luminescence, luciferase reporter, human; shares compounds with AHR activator; human cells, AHR-responsive luciferase reporter; activation, % at 9 µM; hit rate 87% among 2,300; in the data active means activation above about 49%;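 further: HepG2 hepatoma cells carrying a DRE-driven firefly luciferase reporter; 0% = vehicle wells and 100% = reference agonist wells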
PXR counter: human PXR activators, counter-screen for AHR activator project, cell-based, luciferase luminescence. shares compounds with AHR activator. cell-based PXR reporter. activation, % at 11.6 µM. hit rate 88% among 2,300; in the data active means activation above about 11%;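 further: human hepatoma DPX-2 cells expressing full-length human PXR; 0% = DMSO and 100% = reference agonist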
An asterisk follows results filed as active; . = not tested or not shown. A selection: hits, their analogues and other compounds. The true share with any hit is near 2.6%.

SMILES | procasp7 counter | proCasp3 act | AHR activator | PolyA inhibitor | AHR act cf | PXR counter
CCCNC(=O)c1ccc(COc2ccc(CCC)cc2OC)o1 | -5 | -2 | 80* | -3 | 80* | 41*
O=C(NC1CCOCC1)C1CCC(=O)N(Cc2cccc(C(F)(F)F)c2)C1 (stereo not given) | 8 | 1 | -1 | -13 | . | .
COc1ccc(/C=N\NC(=O)c2ccccc2OC)cc1COc1ccccc1C | -1 | 0 | 96* | -15 | 109* | 35*
Cc1ccc(C(=O)NCCCNC(=O)c2ccco2)cc1 | 4 | 1 | -2 | -4 | . | .
COc1ccc(Oc2nc(C)cc(C)c2C#N)cc1 | 2 | 2 | 22 | -5 | . | .
O=C(NCCCn1ccnc1)c1cc(Cl)cc(Cl)c1 | 9 | 16 | 87* | 19 | 74* | 22*
O=C(NCc1nnc2c(C(F)(F)F)cc(Cl)cn12)c1cccnc1 | -21 | 5 | 14 | 2 | . | .
Cn1nccc1C(=O)N1CCN(c2ccccc2F)CC1 | 7 | -2 | -3 | -7 | . | .
O=C(NC(=S)Nc1ccccc1O)c1ccccc1Cl | -11 | 5 | 89* | -9 | 128* | 21*
Cc1nnc(SCC(=O)NCC2CCCO2)n1Cc1ccccc1 (stereo not given) | 6 | -6 | -1 | . | . | .
NC(=O)C1CCN(C(=O)CCNS(=O)(=O)c2ccccc2F)CC1 | 10 | 0 | 1 | . | . | .
CCOc1ccc(Nc2nc3ccccc3n3nnnc23)cc1 | -6 | -6 | 132* | 15 | 85* | 16*
CCOC(=O)c1c(C)[nH]c(C)c1C(=O)CSc1nc(N)cc(=O)[nH]1 | 1 | -5 | 7 | 13 | . | .
Nc1nc(-c2ccccc2)nc(-c2ccccc2O)n1 | 4 | 1 | 84* | -12 | 107* | 13*
CC(=O)c1noc(C)c1C(=O)Nc1nccs1 | -5 | -13 | 103* | -3 | 81* | .
Nc1nc(Nc2cccc(F)c2)nc2ccccc12 | -1 | 8 | 83* | 13 | 75* | 35*
COc1cc(NC(=O)c2ccccc2)c(OC)cc1NC(=O)CN1CCCCC1 | 5 | 5 | 83* | -9 | 96* | 23*
CCOC(=O)c1oc2ccccc2c1NC(=O)COC | -7 | 12 | 89* | -7 | 104* | 15*
C#CCn1cc(/C=N/NC(=O)COc2cccc3cccnc23)c2ccccc21 | 5 | 3 | 103* | 1 | 63* | .
CCc1cccc(NC(=O)Cc2cn(C)c3ccccc23)c1 | 5 | 5 | 104* | 4 | 24 | 83*
Cc1cc(C)n2nc(-c3cccc(Br)c3)cc2n1 | -4 | -4 | 107* | -7 | 129* | 18*
COc1ccc(N=Nc2c(C)[nH]c3ccccc23)cc1 | -6 | 0 | 42 | -9 | . | .
COc1ccc(NC(=O)c2c(Cl)nc3ccccn23)cc1 | -6 | -2 | 86* | -10 | 47 | 10
c1ccc(C2=Nc3c(ccc4ccccc34)C(c3ccncc3)=NN2)cc1 | 4 | 4 | 80* | . | 110* | 46*
Cc1ccccc1N=Nc1ccc(O)c2ncccc12 | 2 | 0 | 3 | -21 | . | .
SMILES | procasp7 counter | proCasp3 act | AHR activator | PolyA inhibitor | AHR act cf | PXR counter
COc1ccc2c(c1)cc(C(=O)N[C@@H](CCSC)C(=O)N1CCC(C(=O)O)CC1)n2C | -2 | 2 | 4 | -1 | . | .
CCN(CC)CCNC(=O)C1(O)c2cc(Br)ccc2NC(=O)N1c1c(F)cccc1F (stereo not given) | 3 | 7 | 0 | 9 | . | .
O=C(/C=C/c1ccccc1[N+](=O)[O-])Nc1cccnc1 | -6 | 6 | 145* | 10 | 83* | 33*
O=C(CCCOc1ccccc1)NN1C(=O)NC2(CCCCC2)C1=O | 9 | 4 | 3 | -11 | . | .
CCCN(CC(=O)Nc1ccccc1C)C(=O)C1CC(=O)N(c2ccc(CC)cc2)C1 (stereo not given) | 0 | 3 | 1 | . | . | .
N#Cc1nc(-c2ccccc2)oc1NCCCn1ccnc1 | 7 | 3 | 99* | 0 | 104* | 28*
CS(=O)(=O)N(CC(=O)Nc1ccc(S(=O)(=O)N2CCCC2)cc1)c1cccc(F)c1 | 4 | -3 | 5 | -15 | . | .
CCCOc1ccccc1-c1nc2c([nH]1)c(=O)[nH]c(=O)n2C | -3 | -8 | 137* | 7 | 79* | 34*
CCOc1cc(/C=N/NC(=O)Cc2ccc(C(F)(F)F)cc2[N+](=O)[O-])c(Br)cc1OC | 17 | 0 | 4 | 22 | . | .
CCOC(=O)C1(Cc2ccccc2C)CCCN(C(=O)CCc2cccnc2)C1 (stereo not given) | -1 | -7 | 2 | -11 | . | .
Clc1ccc2c(c1)C(c1cccs1)=NNC(c1cccnc1)=N2 | 4 | 1 | 105* | 1 | 56* | 50*
CCN(/N=C/C=C/c1ccccc1)c1cc(=O)n(C)c(=O)[nH]1 | 1 | -1 | 132* | -15 | 33 | 8
c1ccc(-c2csc(Nc3cccnc3)n2)cc1 | 9 | 4 | 31 | 4 | . | .
CCCC(C(=O)Nc1ccncc1)c1ccccc1 (stereo not given) | 12 | -1 | -4 | 1 | . | .
NC(=O)N/N=C\c1cc(Br)ccc1O | 6 | 2 | 28 | -13 | . | .
CCN(c1ccccc1)S(=O)(=O)c1ccc(Cl)c(NC(=O)COC(=O)c2ccc(O)cc2)c1 | 11 | 5 | 1 | -4 | . | .
NC(=S)N/N=C\c1ccc(-c2cccc(Cl)c2Cl)o1 | -6 | 5 | 107* | 2 | 110* | 26*
Cc1cc(C)n2ncc(-c3cccc(Br)c3)c2n1 | 10 | -5 | 88* | 2 | 120* | 24*
CCN(CC)c1ccc(NC2CC(=O)N(CCc3ccc(OC)cc3)C2=O)cc1 (stereo not given) | -24 | -15 | 2 | 2 | . | .
Cc1cccc(NC2=C(NCCO)C(=O)c3ccccc3C2=O)c1 | -12 | -3 | 113* | 1 | 77* | 65*
O=C1C(Cl)=C(Nc2ccc(O)cc2)C(=O)c2ccccc21 | -28 | -12 | 132* | 16 | 112* | .
O=C(N/N=C\c1ccc(Cl)cc1)c1sccc1-n1cccc1 | -2 | 2 | 97* | 3 | 124* | 24*
